Assay results taken from ChEMBL document CHEMBL1127668, “Antagonist, partial agonist, and full agonist imidazo[1,5-a]quinoxaline amides and carbamates acting through the GABAA/benzodiazepine receptor” (J Med Chem, 1994).
“And” between values parts separate entries of the source, which are not always exact repeats. Equal values may be shown once.

Assays:
[1] = biological target: GABA-A receptor; anion channel; test: Displacement of [3H]- flunitrazepam from rat GABA-A benzodiazepine receptor; assay type: protein-complex assay
Rattus norvegicus [2] = species: Rattus norvegicus; test: Chloride ion influx in rat cerebrocortical membranes; assay type: functional
[3] = biological target: T1, GABA-A receptor; anion channel (Rattus norvegicus) (UniProt O09028+P15431+P18506+P18508+P19969+P20236+P23574+P23576+P28471+P28473+P30191+P62813+P63079+P63138+Q91ZM7+Q9ES14); test: Shift in the affinity of [35S]TBPS for the chloride channel of GABAA receptor complex in the presence and absence of compound; assay type: protein-complex assay
Rattus norvegicus [4] = test: The compound was tested for antagonistic activity against metrazole induced convulsions in rats after ip administration; assay type: functional
Rattus norvegicus [5] = test: The compound was tested for antagonistic activity against metrazole induced convulsions in rats, after ip administration; assay type: functional
[6] = Displacement of [3H]-Ro- 15-4513 from alpha-1-beta-2-gamma-2 GABA-A receptor subunits expressed in Sf9 cell membranes; design: species or system Rattus norvegicus
[7] = Displacement of [3H]flunitrazepam from alpha-1-beta-2-gamma-2 GABA-A receptor subunits expressed in Sf9 cell membranes; design: species or system Rattus norvegicus
In short: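 Sf-9 membranes from cells infected with baculovirus carrying α1, β2 and γ2 cDNAs, harvested 60 h postinfection. Assay in normal saline with 6 nM [3H]flunitrazepam, 50 µg membrane protein and six test concentrations; 60 min at 4 °C; glass-fiber filtration, four cold washes, scintillation counting.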

[8] = biological target: T1, GABA-A receptor; anion channel (Rattus norvegicus); test: Inhibition of [35S]TBPS binding to GABA-A receptor complex; assay type: protein-complex assay
[9] = biological target: GABA A receptor alpha-6/beta-2/gamma-2 (Homo sapiens, UniProt P18507+P47870+Q16445); test: Displacement of [3H]-Ro- 15-4513 from alpha-6-beta-2-gamma-2 GABA-A receptor subunits expressed in Sf9 cell membranes
In short: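 Sf-9 cells infected with baculovirus carrying α6, β2 and γ2 cDNAs, harvested 60 h postinfection; membranes stored at -80 °C in 300 mM sucrose, 5 mM Tris/HCl pH 7.5, 20% glycerol. 50 µg membrane protein with 6 nM [3H]Ro 15-4513 and six test concentrations in normal saline, 60 min at 4 °C; filtered, washed, scintillation counted.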

GABA A receptor alpha-6/beta-2/gamma-2, sequence (P47870 whole entry): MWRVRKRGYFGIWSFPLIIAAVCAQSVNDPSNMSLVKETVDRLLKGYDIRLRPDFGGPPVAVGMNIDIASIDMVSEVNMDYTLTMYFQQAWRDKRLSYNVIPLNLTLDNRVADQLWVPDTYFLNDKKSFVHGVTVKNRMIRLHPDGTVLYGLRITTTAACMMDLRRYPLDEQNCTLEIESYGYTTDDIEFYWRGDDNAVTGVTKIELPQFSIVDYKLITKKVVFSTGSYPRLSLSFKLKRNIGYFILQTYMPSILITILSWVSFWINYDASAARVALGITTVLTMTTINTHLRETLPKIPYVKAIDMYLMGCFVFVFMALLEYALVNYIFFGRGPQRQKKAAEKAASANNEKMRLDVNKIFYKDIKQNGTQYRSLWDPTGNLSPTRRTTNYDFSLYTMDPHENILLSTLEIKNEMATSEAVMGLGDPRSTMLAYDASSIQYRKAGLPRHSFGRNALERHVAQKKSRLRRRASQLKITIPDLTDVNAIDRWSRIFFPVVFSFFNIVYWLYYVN
GABA A receptor alpha-6/beta-2/gamma-2, sequence (P18507 whole entry): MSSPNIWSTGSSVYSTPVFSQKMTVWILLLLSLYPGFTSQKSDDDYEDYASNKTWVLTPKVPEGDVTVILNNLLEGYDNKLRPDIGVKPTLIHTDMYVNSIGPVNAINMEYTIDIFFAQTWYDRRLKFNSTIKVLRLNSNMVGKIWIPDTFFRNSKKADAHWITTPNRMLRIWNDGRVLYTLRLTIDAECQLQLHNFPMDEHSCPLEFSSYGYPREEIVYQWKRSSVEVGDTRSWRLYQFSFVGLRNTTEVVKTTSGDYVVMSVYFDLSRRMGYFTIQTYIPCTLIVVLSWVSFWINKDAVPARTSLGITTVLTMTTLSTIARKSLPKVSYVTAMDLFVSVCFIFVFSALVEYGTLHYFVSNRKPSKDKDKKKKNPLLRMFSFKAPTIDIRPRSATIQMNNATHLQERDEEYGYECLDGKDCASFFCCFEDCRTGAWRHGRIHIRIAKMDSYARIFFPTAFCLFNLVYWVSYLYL
GABA A receptor alpha-6/beta-2/gamma-2, sequence (Q16445 whole entry): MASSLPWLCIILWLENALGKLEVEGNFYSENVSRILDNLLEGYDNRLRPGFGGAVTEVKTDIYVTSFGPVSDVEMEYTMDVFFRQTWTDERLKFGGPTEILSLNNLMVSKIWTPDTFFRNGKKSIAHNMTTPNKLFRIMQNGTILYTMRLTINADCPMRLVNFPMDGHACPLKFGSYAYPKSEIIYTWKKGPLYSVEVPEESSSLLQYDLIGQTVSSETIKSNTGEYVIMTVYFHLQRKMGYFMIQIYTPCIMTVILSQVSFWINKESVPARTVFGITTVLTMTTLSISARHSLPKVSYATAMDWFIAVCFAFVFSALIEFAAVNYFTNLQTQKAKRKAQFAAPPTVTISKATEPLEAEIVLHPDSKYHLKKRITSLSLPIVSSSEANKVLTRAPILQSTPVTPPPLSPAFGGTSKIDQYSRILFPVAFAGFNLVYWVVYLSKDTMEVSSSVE

Row | SMILES | Ki [1] | Chlorine uptake (Rattus norvegicus [2]) | TBPS shift [3] | ED50 (Rattus norvegicus [4]) | ED50 (Rattus norvegicus [5]) | Ki [6] | Ki [7] | TBPS shift [8] | Ki [9]
1 | CC(C)(C)OC(=O)c1ncn2c1CN(C(=O)c1ccccc1Cl)c1ccccc1-2 | 4 nM | -0.15 | 0.2 | > 50 mg/kg | – | – | – | – | –
2 | O=C1CC[C@@H]2c3c(-c4noc(C5CC5)n4)ncn3-c3ccccc3N12 | 0.65 nM | – | 0.9 | 1.9 mg/kg | – | – | – | – | –
3 | CC(C)OC(=O)N1c2ccccc2-n2cnc(-c3noc(C4CC4)n3)c2C1(C)C | 6.7 nM | 0.7 | 1.2 | 3.7 mg/kg | – | – | – | – | –
4 | COC(=O)N1c2ccccc2-n2cnc(-c3noc(C4CC4)n3)c2C1(C)C | 6.8 nM | 1.18 and 0.4 | 1.04 and 0.8 | > 50 mg/kg | – | – | – | – | –
5 | O=C1CCC2c3c(-c4noc(C5CC5)n4)ncn3-c3ccccc3N12 (stereo not given) | 0.87 nM | 0.29 | 1.15 | – | – | – | – | – | –
6 | Cc1ccc(-c2nc3ccc(C)cn3c2CC(=O)N(C)C)cc1 [ZOLPIDEM] | – | – | – | 4.4 mg/kg | – | – | – | – | –
7 | O=C(c1ccccc1)N1Cc2c(-c3noc(C4CC4)n3)ncn2-c2cccc(F)c21 | 0.77 nM | 0.9 | 0.87 | – | 25 mg/kg | 681 nM | 0.3 nM | – | –
8 | CC(=O)N1Cc2c(-c3noc(C4CC4)n3)ncn2-c2cccc(F)c21 | – | – | – | – | – | 107 nM | 0.8 nM | – | –
9 | O=C(c1ccccc1)N1Cc2c(-c3noc(C4CC4)n3)ncn2-c2ccccc21 | 4.3 nM | – | 0.5 | – | – | 1140 nM | 0.3 nM | – | –
10 | O=C(c1ccccc1Cl)N1Cc2c(-c3noc(C4CC4)n3)ncn2-c2ccccc21 | 1.4 nM | 0.28 | 0 | > 50 mg/kg | – | – | – | – | –
11 | CC(C)(C)OC(=O)c1ncn2c1C1CCC(=O)N1c1ccccc1-2 (stereo not given) | 0.76 nM | – | – | > 50 mg/kg | – | 13.2 nM | 0.4 nM | 0.06 | –
12 | CC(=O)N1Cc2c(-c3nc(C4CC4)no3)ncn2-c2ccccc21 | 6.6 nM | 0.6 | 0.7 | 42 mg/kg | – | – | – | – | –
13 | CC(=O)N1Cc2c(-c3noc(C4CC4)n3)ncn2-c2ccc(F)cc21 | 0.69 nM | – | 1.11 | – | – | 81 nM | 0.6 nM | – | –
14 | CC(=O)N1Cc2c(-c3noc(C4CC4)n3)ncn2-c2ccccc21 | 1.5 nM | – | 0.9 | 35 mg/kg | – | 124 nM | 2.7 nM | – | –
15 | CC(=O)N1c2ccccc2-n2cnc(-c3noc(C4CC4)n3)c2C1(C)C | 4.8 nM | – | 0.7 | 30 mg/kg | – | – | – | – | –
16 | O=C1OCC2c3c(-c4noc(C5CC5)n4)ncn3-c3ccccc3N12 (stereo not given) | 2.4 nM | 0.5 | 0.96 | – | – | – | – | – | –
17 | O=C(c1ccccc1)N1Cc2c(-c3noc(C4CC4)n3)ncn2-c2ccc(F)cc21 | 0.58 nM | 0.67 | 0.98 | – | – | > 10000 nM | 0.4 nM | – | –
18 | CN1C(=O)CN=C(c2ccccc2)c2cc(Cl)ccc21 [DIAZEPAM] | – | 1 | – | – | 0.5 mg/kg | – | – | – | > 7000 nM
19 | CC(C)(C)OC(=O)N1Cc2c(-c3noc(C4CC4)n3)ncn2-c2ccccc21 | 1.9 nM | – | 2.9 | 0.06 mg/kg | – | – | – | – | –
20 | O=C1CC[C@H]2c3c(-c4noc(C5CC5)n4)ncn3-c3ccccc3N12 | 0.62 nM | – | 1.05 | 1.1 mg/kg | – | – | – | – | –
21 | CC(=O)N1Cc2c(C(=O)OC(C)(C)C)ncn2-c2ccccc21 | – | 0 | -0.06 | – | – | – | – | – | –
22 | CCOC(=O)c1ncn2c1CN(C)C(=O)c1cc(N=[N+]=[N-])ccc1-2 [Ro-154513] | – | – | – | – | – | – | 15 nM | – | 5.4 nM
23 | CC(C)(C)OC(=O)c1ncn2c1CN(C(=O)OC(C)(C)C)c1ccccc1-2 | 5.1 nM | 0.14 | 0.45 | – | – | – | – | – | –
